The text below walks through data of ChEMBL document CHEMBL1154083, “Synthesis and structure-activity relationship of 3beta-(4-alkylthio, -methylsulfinyl, and -methylsulfonylphenyl)tropane and 3beta-(4-alkylthiophenyl)nortropane derivatives for monoamine transporters” (Bioorg Med Chem, 2009).

What is called IC50 is the concentration that gives 50% inhibition. The low end stands for inhibition by little substance, the high end for a need for much substance. What is called Ki is a dissociation constant, usually derived from enzyme kinetics or from competition with a known ligand. High values mean weaker binding, low ones tighter binding.

For assay [1], the target named is Sodium-dependent dopamine transporter (Homo sapiens, UniProt Q01959). Kind of assay: Displacement of [3H]WIN-35428 from DAT. In a few lines: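 [3H]WIN35,428 displacement at DAT; IC50 reported because DAT has two binding sites. Compounds tested as HCl or tartrate salts. Mean ± standard error of three or four experiments, each run in triplicate.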
For orientation: Displacement assays read how much labelled ligand stays bound in the presence of the test substance.

For assay [2], the target named is Sodium-dependent serotonin transporter (Homo sapiens, UniProt P31645). Kind of assay: Displacement of [3H]paroxetine from 5-HTT. The essentials: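 Inhibition of [3H]paroxetine binding at 5-HTT, a single-site transporter, with Ki calculated from it. Compounds tested as HCl or tartrate salts. Mean ± standard error of three or four experiments, each run in triplicate.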

Assay [3] concerns the target Sodium-dependent noradrenaline transporter (Homo sapiens, UniProt P23975). In words: Displacement of [3H]nisoxetine from NET.
A short description of assay [4]: Selectivity ratio of Ki for NET to Ki for 5-HTT. The essentials: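 NET/5-HTT selectivity: NET Ki (from [3H]nisoxetine binding) divided by 5-HTT Ki (from [3H]paroxetine binding). Both values are means of three or four triplicate experiments.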
The nature of assay [5]: Selectivity ratio of Ki for NET to IC50 for DAT. In a few lines:
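NET/DAT selectivity: NET Ki (from [3H]nisoxetine binding) divided by DAT IC50 (from [3H]WIN35,428 binding). Both values are means of three or four triplicate experiments.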

Chain of Sodium-dependent dopamine transporter (Q01959 whole entry): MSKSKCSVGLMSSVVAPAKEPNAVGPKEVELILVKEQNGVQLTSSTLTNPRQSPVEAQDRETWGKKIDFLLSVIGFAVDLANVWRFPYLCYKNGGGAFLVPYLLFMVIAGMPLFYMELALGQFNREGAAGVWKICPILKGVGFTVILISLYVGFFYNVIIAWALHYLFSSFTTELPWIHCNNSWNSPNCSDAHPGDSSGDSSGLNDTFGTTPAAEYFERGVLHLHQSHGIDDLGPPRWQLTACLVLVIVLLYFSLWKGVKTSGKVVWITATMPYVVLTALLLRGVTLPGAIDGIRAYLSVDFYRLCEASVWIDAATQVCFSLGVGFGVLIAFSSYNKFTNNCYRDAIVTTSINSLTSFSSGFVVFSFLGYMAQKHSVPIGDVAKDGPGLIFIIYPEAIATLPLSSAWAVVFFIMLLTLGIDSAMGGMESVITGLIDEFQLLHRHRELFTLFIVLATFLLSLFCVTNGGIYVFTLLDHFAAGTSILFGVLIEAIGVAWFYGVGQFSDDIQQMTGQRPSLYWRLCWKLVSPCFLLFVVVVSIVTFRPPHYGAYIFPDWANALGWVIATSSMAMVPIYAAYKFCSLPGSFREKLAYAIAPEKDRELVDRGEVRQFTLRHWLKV
Chain of Sodium-dependent noradrenaline transporter (P23975 whole entry): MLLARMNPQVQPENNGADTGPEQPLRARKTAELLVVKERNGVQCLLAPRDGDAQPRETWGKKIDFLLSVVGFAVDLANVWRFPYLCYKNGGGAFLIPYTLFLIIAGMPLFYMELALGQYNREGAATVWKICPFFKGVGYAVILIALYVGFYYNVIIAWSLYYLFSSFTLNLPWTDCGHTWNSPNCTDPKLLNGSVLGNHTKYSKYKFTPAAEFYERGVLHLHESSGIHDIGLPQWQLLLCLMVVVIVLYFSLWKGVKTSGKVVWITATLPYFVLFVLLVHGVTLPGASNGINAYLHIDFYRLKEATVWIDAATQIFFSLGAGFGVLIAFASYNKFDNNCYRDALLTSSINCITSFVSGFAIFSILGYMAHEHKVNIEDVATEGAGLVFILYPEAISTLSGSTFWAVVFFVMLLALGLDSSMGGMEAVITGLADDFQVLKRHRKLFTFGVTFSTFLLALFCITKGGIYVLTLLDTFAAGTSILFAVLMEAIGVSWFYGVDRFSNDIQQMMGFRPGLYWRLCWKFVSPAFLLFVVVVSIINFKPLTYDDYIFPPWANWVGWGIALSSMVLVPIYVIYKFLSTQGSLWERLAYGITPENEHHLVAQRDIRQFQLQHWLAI
Chain of Sodium-dependent serotonin transporter (P31645 whole entry): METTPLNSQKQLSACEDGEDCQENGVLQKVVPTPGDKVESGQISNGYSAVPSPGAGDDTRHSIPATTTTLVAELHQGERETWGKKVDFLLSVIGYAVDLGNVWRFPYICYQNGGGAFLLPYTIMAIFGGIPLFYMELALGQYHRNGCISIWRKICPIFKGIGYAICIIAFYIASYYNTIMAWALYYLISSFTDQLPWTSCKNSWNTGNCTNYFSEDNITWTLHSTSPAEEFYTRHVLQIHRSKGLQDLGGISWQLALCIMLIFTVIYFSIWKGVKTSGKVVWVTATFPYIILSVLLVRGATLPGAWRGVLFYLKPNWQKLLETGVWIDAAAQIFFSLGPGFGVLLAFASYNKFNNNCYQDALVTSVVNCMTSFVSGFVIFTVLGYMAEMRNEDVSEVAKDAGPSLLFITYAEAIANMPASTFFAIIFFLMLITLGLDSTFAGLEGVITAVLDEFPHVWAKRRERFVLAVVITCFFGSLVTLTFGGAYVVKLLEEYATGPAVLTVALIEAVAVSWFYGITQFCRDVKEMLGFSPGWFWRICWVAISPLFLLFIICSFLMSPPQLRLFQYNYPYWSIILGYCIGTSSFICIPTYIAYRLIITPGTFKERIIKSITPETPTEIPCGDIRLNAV

`COC(=O)[C@H]1[C@@H](c2ccc(S(C)(=O)=O)cc2)C[C@@H]2CC[C@H]1N2C`: the IC50 in assay [1] was greater than 10000 nM. Further, the Ki was 208 nM in assay [2] and greater than 10000 nM in assay [3]. In addition, in assay [4], the Ratio Ki is greater than 48.

`COC(=O)[C@H]1[C@@H](c2ccc(SC(F)(F)F)cc2)C[C@@H]2CC[C@H]1N2C`: in assay [1], the IC50 turned out to be 200 nM. Further, the Ki amounted to 8 nM in assay [2] and 1900 nM in assay [3]. Further, the Ratio in assay [5] was found to be 10. For the same molecule, in assay [4], the Ratio Ki is 238.

With `CCSc1ccc([C@H]2CC3CCC([C@H]2C(=O)OC)N3CCCF)cc1` (stereo partly specified), the IC50 in assay [1] is 1200 nM. Also, the inhibition constant (Ki) was 27 nM in assay [2] and greater than 2000 nM in assay [3]. Moreover, the Ratio in assay [5] was found to be 2. Further, the Ratio Ki in assay [4] was greater than 74.

Consider `COC(=O)[C@@H]1C2CCC(C[C@@H]1c1ccc(SC)cc1)N2CCCF` (stereo partly specified), for which the IC50 in assay [1] was 112 nM. The values for the inhibition constant Ki in assay [2] and in assay [3] were 3 nM and 960 nM, respectively. The Ratio in assay [5] came to 9. Besides, in assay [4], the Ratio Ki came out at 320.

`CCCN1C2CCC1[C@@H](C(=O)OC)[C@@H](c1ccc(SCC)cc1)C2` (stereo partly specified) displayed an IC50 in assay [1] of 900 nM. Besides, the inhibition constant Ki in assay [2] is 49 nM; in assay [3], greater than 2000 nM. Moreover, the Ratio in assay [5] was greater than 2. The Ratio Ki in assay [4] is greater than 41.

The molecule `COC(=O)[C@H]1[C@@H](c2ccc(SC(C)C)cc2)C[C@@H]2CC[C@H]1N2C` registered an IC50 in assay [1] of 16 nM. Further, the values for the Ki in assay [2] and in assay [3] were 23 nM and 129 nM, respectively. For the same molecule, the Ratio in assay [5] worked out at 8. In addition, in assay [4], the Ratio Ki came out at 7.

In the case of `CCCN1C2CCC1[C@@H](C(=O)OC)[C@@H](c1ccc(SC)cc1)C2` (stereo partly specified), the IC50 in assay [1] came out at 74 nM. Also, the inhibition constant (Ki) stood at 5.7 nM in assay [2] and 1200 nM in assay [3]. Moreover, the Ratio in assay [5] is 16. Further, in assay [4], the Ratio Ki was determined as 211.

As for `COC(=O)[C@H]1[C@@H](c2ccc(SC)cc2)C[C@@H]2CC[C@H]1N2C`, the half-maximal inhibitory concentration (IC50) in assay [1] is 9 nM. Further, the values for the inhibitory constant (Ki) in assay [2] and in assay [3] were 0.7 nM and 220 nM, respectively. Moreover, the Ratio in assay [5] was found to be 24. Besides, the Ratio Ki in assay [4] turned out to be 314.

`CCSc1ccc([C@H]2CC3CCC(N3)[C@H]2C(=O)OC)cc1` (stereo partly specified) registered a 50% inhibitory concentration (IC50) in assay [1] of 177 nM. The inhibition constant (Ki) in assay [2] turned out to be 1.26 nM; in assay [3] it was 118 nM. For the same molecule, in assay [5], the Ratio came to 0.7. Moreover, in assay [4], the Ratio Ki was 94.

Take `CCSc1ccc([C@H]2C[C@@H]3CC[C@H]([C@H]2C(=O)OC)N3C)cc1`: the IC50 in assay [1] turned out to be 232 nM. Moreover, the Ki in assay [2] stood at 4.5 nM; in assay [3] it was 1170 nM. For the same molecule, the Ratio in assay [5] amounted to 5. In addition, the Ratio Ki in assay [4] worked out at 260.

In assay [1], `COC(=O)[C@H]1[C@@H](c2ccc(SC)c(Br)c2)C[C@@H]2CC[C@H]1N2C` registered an IC50 of 10.1 nM. In addition, the values for the Ki in assay [2] and in assay [3] were 0.6 nM and 121 nM, respectively. In addition, the Ratio in assay [5] was determined as 12. For the same molecule, the Ratio Ki in assay [4] was determined as 202.

As to `C=CCN1C2CCC1[C@@H](C(=O)OC)[C@@H](c1ccc(SCC)cc1)C2` (stereo partly specified), the concentration for half-maximal inhibition (IC50) in assay [1] was found to be 1100 nM. Further, the results for the inhibition constant (Ki) in assay [2] and in assay [3] were 47 nM and greater than 2000 nM, respectively. The Ratio in assay [5] is greater than 2. Also, the Ratio Ki in assay [4] was greater than 43.

Consider `C=CCN1C2CCC1[C@@H](C(=O)OC)[C@@H](c1ccc(SC)cc1)C2` (stereo partly specified), for which the 50% inhibitory concentration (IC50) in assay [1] amounted to 71 nM. Besides, the inhibition constant (Ki) in assay [2] was 5.5 nM; in assay [3] it was 2000 nM. Further, in assay [5], the Ratio came out at 28. The Ratio Ki in assay [4] stood at 364.

Regarding `COC(=O)[C@@H]1C2CCC(C[C@@H]1c1ccc(SC)cc1)N2` (stereo partly specified), in assay [1], the IC50 was 28 nM. Moreover, the Ki was 0.19 nM in assay [2] and 21 nM in assay [3]. In assay [5], the Ratio worked out at 0.8. Also, in assay [4], the Ratio Ki is 110.

`COC(=O)[C@H]1[C@@H](c2ccc([S+](C)[O-])cc2)C[C@@H]2CC[C@H]1N2C` (stereo partly specified): in assay [1], the IC50 was found to be 91 nM. For the same molecule, the Ki in assay [2] is 4.3 nM; in assay [3], 515 nM. The Ratio in assay [5] is 6. Also, the Ratio Ki in assay [4] was 120.

On to `COC(=O)[C@H]1[C@@H](c2ccc([S+](C)[O-])c(Br)c2)C[C@@H]2CC[C@H]1N2C` (stereo partly specified), for which the IC50 in assay [1] came to 76 nM. The inhibition constant Ki is 3.2 nM in assay [2] and 690 nM in assay [3]. Moreover, the Ratio in assay [5] worked out at 9. Further, in assay [4], the Ratio Ki was 216.

In the case of `COC(=O)[C@H]1[C@@H](c2ccc(OC)cc2)C[C@@H]2CC[C@H]1N2C`, the Ki in assay [2] is 4.3 nM; in assay [3], 1110 nM.
